Measurements reported in ChEMBL document CHEMBL2040767, “Development of Polar Adenosine A2A Receptor Agonists for Inflammatory Bowel Disease: Synergism with A2B Antagonists” (ACS Med Chem Lett, 2011).

Experiments:
Adenosine receptor A1 [1] = target: T1, Adenosine receptor A1 (Homo sapiens, UniProt P30542); test: Displacement of [3H]CCPA from human recombinant adenosine A1 receptor
T1 sequence (P30542 whole entry): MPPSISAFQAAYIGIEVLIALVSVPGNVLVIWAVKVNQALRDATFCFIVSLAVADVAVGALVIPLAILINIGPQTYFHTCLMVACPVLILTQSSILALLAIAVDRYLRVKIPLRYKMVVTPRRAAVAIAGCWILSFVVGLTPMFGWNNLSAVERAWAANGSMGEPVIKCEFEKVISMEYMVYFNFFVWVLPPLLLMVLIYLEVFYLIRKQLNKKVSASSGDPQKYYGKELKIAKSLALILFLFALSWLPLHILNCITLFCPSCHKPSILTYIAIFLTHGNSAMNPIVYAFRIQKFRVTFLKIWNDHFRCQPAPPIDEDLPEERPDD

Adenosine receptor A2a [2] = target: T2, Adenosine receptor A2a (Homo sapiens, UniProt P29274); test: Displacement of [3H]CGS21680 from human recombinant adenosine A2A receptor
T2 sequence (P29274 whole entry): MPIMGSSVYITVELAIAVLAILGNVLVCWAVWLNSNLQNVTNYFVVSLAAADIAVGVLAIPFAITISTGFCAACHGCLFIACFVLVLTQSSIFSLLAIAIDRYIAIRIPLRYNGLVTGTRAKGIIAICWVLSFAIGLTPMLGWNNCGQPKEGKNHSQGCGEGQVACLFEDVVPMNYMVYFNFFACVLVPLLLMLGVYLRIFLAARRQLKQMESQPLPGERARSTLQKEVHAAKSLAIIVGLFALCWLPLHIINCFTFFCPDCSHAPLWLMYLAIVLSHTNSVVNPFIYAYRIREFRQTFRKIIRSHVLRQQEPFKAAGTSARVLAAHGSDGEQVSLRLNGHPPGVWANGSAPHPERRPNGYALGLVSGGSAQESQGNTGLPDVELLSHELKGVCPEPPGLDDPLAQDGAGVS

Adenosine receptor A3 [3] = target: T3, Adenosine receptor A3 (Homo sapiens, UniProt P0DMS8); test: Displacement of [3H]NECA from human recombinant adenosine A3 receptor
T3 sequence (P0DMS8 whole entry): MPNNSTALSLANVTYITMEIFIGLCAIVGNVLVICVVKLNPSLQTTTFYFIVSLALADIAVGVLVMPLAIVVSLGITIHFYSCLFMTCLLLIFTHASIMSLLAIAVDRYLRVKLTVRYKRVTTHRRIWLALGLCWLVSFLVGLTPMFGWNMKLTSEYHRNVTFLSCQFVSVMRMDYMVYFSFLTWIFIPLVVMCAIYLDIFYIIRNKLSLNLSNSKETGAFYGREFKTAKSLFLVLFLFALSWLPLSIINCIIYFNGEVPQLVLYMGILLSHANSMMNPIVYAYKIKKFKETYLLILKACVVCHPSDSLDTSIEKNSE

Adenosine receptor A2a [4] = target: T4, Adenosine receptor A2a (Rattus norvegicus, UniProt P30543); test: Displacement of [3H]CGS21680 from adenosine A2A receptor in rat brain striatum; type: tissue-based
T4 sequence (P30543 whole entry): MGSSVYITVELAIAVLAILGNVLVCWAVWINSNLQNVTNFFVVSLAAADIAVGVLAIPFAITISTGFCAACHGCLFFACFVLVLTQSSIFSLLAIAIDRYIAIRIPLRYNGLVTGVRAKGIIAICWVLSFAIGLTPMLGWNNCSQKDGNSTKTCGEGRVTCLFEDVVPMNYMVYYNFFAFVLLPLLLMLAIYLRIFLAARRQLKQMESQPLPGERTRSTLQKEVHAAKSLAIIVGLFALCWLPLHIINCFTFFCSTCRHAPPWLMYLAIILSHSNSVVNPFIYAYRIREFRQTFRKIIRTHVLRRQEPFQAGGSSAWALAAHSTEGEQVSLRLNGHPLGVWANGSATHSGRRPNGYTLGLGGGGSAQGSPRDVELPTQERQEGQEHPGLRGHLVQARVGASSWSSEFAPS

Adenosine receptor A1 [5] = target: T5, Adenosine receptor A1 (Rattus norvegicus, UniProt P25099); test: Displacement of [3H]CCPA from adenosine A1 receptor in rat brain cortex; type: tissue-based
T5 sequence (P25099 whole entry): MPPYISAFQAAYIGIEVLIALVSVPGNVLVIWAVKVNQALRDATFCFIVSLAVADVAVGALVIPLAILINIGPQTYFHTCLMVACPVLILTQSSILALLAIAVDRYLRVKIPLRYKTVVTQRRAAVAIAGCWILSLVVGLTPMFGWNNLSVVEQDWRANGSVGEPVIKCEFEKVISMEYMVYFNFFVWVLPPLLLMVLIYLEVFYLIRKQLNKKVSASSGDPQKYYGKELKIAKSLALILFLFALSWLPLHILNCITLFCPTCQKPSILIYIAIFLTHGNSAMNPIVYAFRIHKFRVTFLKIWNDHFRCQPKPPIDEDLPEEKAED

Adenosine receptor A3 [6] = target: T3, Adenosine receptor A3; test: Displacement of [3H]PSB-11 from human recombinant adenosine A3 receptor expressed in CHO cells; type: cell-based
Summary of the method: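 Competition binding at human recombinant A3 receptor with [3H]PSB-11 as radioligand; Ki reported as mean ± SEM from three experiments.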

Adenosine receptor A2a [7] = target: T2, Adenosine receptor A2a; test: Agonist activity at human adenosine A2A receptor expressed in CHO-K1 cells by cAMP accumulation assay; type: functional, cell-based
Adenosine receptor A2b = target: T6, Adenosine receptor A2b (Homo sapiens, UniProt P29275); test: Displacement of [3H]PSB-603 from human recombinant adenosine A2B receptor expressed in CHO cells after 75 mins by liquid scintillation assay; type: cell-based
T6 sequence (P29275 whole entry): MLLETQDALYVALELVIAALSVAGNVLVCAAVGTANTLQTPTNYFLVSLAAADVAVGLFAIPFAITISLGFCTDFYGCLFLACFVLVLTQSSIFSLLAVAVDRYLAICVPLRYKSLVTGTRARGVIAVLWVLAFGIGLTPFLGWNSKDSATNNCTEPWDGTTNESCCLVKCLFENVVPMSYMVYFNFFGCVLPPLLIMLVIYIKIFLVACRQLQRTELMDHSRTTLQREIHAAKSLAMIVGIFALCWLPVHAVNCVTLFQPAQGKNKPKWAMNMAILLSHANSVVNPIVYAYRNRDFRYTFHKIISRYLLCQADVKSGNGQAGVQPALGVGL

Adenosine receptor A2a [8] = target: T4, Adenosine receptor A2a; test: Displacement of [3H]MSX-2 from adenosine A2A receptor in rat brain striatum; type: tissue-based
[9] = target: T7, Adenosine receptor A2b (Rattus norvegicus) (UniProt P29276); test: Antagonist activity at adenosine A2B receptor in Wistar rat ileum/jejunum segment assessed as reversal of TNBS-induced inhibition of Ach-induced contraction after 30 mins; type: functional, tissue-based
T7 sequence (whole entry): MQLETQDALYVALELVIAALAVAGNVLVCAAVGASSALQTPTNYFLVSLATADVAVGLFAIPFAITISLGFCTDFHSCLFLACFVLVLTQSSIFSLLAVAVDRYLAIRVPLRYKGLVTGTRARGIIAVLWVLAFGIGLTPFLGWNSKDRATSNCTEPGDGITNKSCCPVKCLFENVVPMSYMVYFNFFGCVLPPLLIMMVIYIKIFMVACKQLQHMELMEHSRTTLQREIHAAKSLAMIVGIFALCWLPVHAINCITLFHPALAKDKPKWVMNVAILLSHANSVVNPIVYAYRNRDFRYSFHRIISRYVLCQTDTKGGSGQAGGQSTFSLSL
Summary of the method: (§1)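 Ex vivo rat ileum/jejunum segments; contractions evoked by acetylcholine 1 mM, expressed as % of Ach contraction without drug (100%). Acute inflammation induced by TNBS 10 mM, with the A2B antagonist (1–100 μM) preincubated alongside TNBS. Means ± SEM of seven experiments.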

[10] = target: T7, Adenosine receptor A2b (Rattus norvegicus); test: Antagonist activity at adenosine A2B receptor in Wistar rat ileum/jejunum segment assessed as reversal of TNBS-induced inhibition of Ach-induced contraction at 10 uM after 30 mins; type: functional, tissue-based; parameters: scale not given: the % may be the effect or the level left; summary of the method: as §1
[11] = target: T7, Adenosine receptor A2b (Rattus norvegicus); test: Antagonist activity at adenosine A2B receptor in Wistar rat ileum/jejunum segment assessed as reversal of TNBS-induced inhibition of Ach-induced contraction at 100 uM after 30 mins; type: functional, tissue-based; parameters: scale not given: the % may be the effect or the level left; summary of the method: as §1

Compound | Ki (Adenosine receptor A1 [1]) [nM] | Ki (Adenosine receptor A2a [2]) [nM] | Ki (Adenosine receptor A3 [3]) [nM] | Ki (Adenosine receptor A2a [4]) [nM] | Ki (Adenosine receptor A1 [5]) [nM] | Ki (Adenosine receptor A3 [6]) [nM] | EC50 (Adenosine receptor A2a [7]) [nM] | Ki (Adenosine receptor A2b) [nM] | Ki (Adenosine receptor A2a [8]) [nM] | Activity [9] | Activity [10] [%] | Activity [11] [%]
Nc1nc(SCCc2ccc(S(=O)(=O)O)cc2)nc2c1ncn2[C@@H]1O[C@H](CO)[C@@H](O)[C@H]1O | 541 | 360 | > 1000 | 44.4 | ≥ 10000 | > 10000 | 117 | > 10000 | – | – | – | –
Nc1nc(SCCc2ccc(C(=O)O)cc2)nc2c1ncn2[C@@H]1O[C@H](CO)[C@@H](O)[C@H]1O | 404 | ≥ 10000 | > 1000 | 152 | 1010 | > 10000 | – | > 10000 | – | – | – | –
Nc1nc(SCC(=O)O)nc2c1ncn2[C@@H]1O[C@H](CO)[C@@H](O)[C@H]1O | – | > 10000 | – | – | 1930 | > 10000 | – | – | > 10000 | – | – | –
Nc1nc(S(=O)(=O)CCc2ccc(S(=O)(=O)O)cc2)nc2c1ncn2[C@@H]1O[C@H](CO)[C@@H](O)[C@H]1O | 545 | > 10000 | – | > 10000 | 1800 | > 10000 | – | – | – | – | – | –
CCCn1c(=O)[nH]c2nc(-c3ccc(S(=O)(=O)N4CCN(Cc5ccccc5)CC4)cc3)[nH]c2c1=O | – | – | – | – | – | – | – | – | – | Dose-dependent effect | 53.3 | 86.1
